Results taken from ChEMBL document CHEMBL1126581 (J Med Chem, 1993).
Where a SMILES comes first, the peptide text is derived from it. [ ]: non-standard residue; d: D form. The star is where a group is joined. dHpg = N[C@@H](C(=O)O)c1ccc(O)cc1; dChg = N[C@@H](C(=O)O)C1CCCCC1; dPhg = N[C@@H](C(=O)O)c1ccccc1; Boc = CC(C)(C)OC(=O)*

Columns and labels:
Plasminogen = Plasminogen (Homo sapiens, UniProt P00747); test: Inhibitory activity against plasmin
[1] = Selectivity was expressed as the ratio is IC 50 of plasmin / thrombin
Method in brief: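 Ratio of plasmin IC50 to thrombin IC50. Amidolytic assays at 25 °C in 0.1 M Tris-HCl (pH 7.4):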

[2] = biological target: Coagulation factor X (Bos taurus) (UniProt P00743); test: Inhibitory activity against factor Xa
Chain of Coagulation factor X (Bos taurus) (P00743 whole entry, looked up): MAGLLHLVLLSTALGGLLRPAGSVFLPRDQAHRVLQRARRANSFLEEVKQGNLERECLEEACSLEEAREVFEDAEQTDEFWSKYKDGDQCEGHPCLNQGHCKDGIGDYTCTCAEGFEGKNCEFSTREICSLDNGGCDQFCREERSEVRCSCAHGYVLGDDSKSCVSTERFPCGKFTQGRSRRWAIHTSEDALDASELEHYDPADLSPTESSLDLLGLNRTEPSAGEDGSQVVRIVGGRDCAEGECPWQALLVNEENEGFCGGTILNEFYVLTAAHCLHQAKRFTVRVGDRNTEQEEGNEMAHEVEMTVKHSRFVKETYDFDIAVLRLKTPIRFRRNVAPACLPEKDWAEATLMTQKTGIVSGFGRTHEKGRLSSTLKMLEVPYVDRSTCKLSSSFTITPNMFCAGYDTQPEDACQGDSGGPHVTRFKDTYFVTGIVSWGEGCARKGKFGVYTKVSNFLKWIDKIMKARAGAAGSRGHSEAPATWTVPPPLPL

Prothrombin (Bos taurus) = Prothrombin (Bos taurus) (UniProt P00735); test: Inhibitory activity against thrombin
[3] = Selectivity was expressed as the ratio is IC 50 of t-PA / thrombin
Method in brief: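 Ratio of t-PA IC50 to thrombin IC50. Amidolytic assays in 0.1 M Tris-HCl (pH 7.4) at 25 °C: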

Serine protease 1 = Serine protease 1 (Homo sapiens, UniProt P07477); test: Inhibitory activity against trypsin
Chain of Serine protease 1 (P07477 whole entry): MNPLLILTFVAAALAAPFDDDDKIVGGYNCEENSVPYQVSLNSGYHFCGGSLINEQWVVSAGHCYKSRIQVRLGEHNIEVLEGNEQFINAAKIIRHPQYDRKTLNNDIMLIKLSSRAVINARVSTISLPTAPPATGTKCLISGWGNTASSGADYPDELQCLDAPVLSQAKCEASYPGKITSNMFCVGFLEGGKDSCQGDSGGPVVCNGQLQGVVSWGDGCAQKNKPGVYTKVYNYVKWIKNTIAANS
Method in brief: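 Trypsin 93 ng/mL hydrolysing Bz-Phe-Val-Arg-pNA 0.125 mg/mL, 0.1 M Tris-HCl pH 7.4, 25 °C. […] Varying peptide concentrations, 5-min preincubation. IC50 is the concentration producing 50% inhibition of activity against a blank control.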

Chain of Plasminogen (P00747 97-580 limits assumed): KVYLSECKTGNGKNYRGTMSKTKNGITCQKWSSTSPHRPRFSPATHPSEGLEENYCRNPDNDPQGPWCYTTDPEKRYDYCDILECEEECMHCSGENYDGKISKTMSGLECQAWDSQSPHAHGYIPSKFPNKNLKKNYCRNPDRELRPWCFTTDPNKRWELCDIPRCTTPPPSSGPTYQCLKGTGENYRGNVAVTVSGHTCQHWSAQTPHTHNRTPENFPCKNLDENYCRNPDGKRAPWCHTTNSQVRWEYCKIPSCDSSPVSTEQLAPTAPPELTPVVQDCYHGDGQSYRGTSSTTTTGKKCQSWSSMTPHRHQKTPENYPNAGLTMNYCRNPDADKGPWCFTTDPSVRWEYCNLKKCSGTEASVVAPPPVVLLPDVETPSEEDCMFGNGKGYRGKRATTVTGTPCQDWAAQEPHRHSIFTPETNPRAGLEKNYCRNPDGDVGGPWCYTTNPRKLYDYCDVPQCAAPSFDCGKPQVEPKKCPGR
Chain of Plasminogen (P00747 581-810 limits assumed): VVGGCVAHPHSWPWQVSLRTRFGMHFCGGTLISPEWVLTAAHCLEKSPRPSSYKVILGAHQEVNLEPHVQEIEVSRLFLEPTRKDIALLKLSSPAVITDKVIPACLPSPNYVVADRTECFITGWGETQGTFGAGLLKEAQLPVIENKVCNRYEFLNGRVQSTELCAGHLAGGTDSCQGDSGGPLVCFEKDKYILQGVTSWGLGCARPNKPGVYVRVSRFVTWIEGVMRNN

Row | Compound | IC50 (Plasminogen) | Selectivity ratio [1] | IC50 [2] | IC50 (Prothrombin (Bos taurus)) | Selectivity ratio [3] | IC50 (Serine protease 1)
1 | CO[C@H](C(=O)N1CCC[C@H]1C(=O)NC(C=O)CCCN=C(N)N)c1ccccc1 (some centres not stated) | 15000 nM | 60 | 27000 nM | 250 nM | 3400 | –
2 | C[C@H](C(=O)N1CCC[C@H]1C(=O)NC(C=O)CCCN=C(N)N)c1ccccc1 (some centres not stated) | – | 190 | – | – | > 100 | –
3 | CC(C)(C)OC(=O)N[C@@H](C(=O)N1CCC[C@H]1C(=O)NC(C=O)CCCNC(=N)N)c1cccc2ccccc12 (some centres not stated) | 620 nM | – | 1400 nM | 23 nM | – | 14 nM
4 | CC(C)(C)OC(=O)NC(C(=O)N1CCC[C@H]1C(=O)NC(C=O)CCCN=C(N)N)c1ccc(Cl)c(Cl)c1 (some centres not stated) | – | 6 | – | – | 1100 | –
5 | N=C(N)NCCC[C@@H](C=O)NC(=O)[C@@H]1CCCN1C(=O)[C@H]1Cc2ccccc2CN1 | – | – | 4100 nM | 25 nM | – | 19 nM
6 | C[C@@H](C(=O)N1CCC[C@H]1C(=O)NC(C=O)CCCN=C(N)N)c1ccccc1 (some centres not stated) | 41000 nM | 8 | 81000 nM | 5100 nM | – | 890 nM
7 | CC(C)(C)OC(=O)N[C@H](C(=O)N1CCC[C@H]1C(=O)NC(C=O)CCCNC(=N)N)c1cccc2ccccc12 (some centres not stated) | 180 nM | – | 210 nM | 55 nM | – | 29 nM
8 | CC(C)(C)OC(=O)N[C@@H](C(=O)N1CCC[C@H]1C(=O)N[C@H](C=O)CCCN=C(N)N)c1ccccc1 (Boc-[dPhg]-Pro-Arg-aldehyde) | 98 nM | 6 | 260 nM | 16 nM | 540 | 9.8 nM
9 | CC(C)(C)OC(=O)N[C@@H](C(=O)N1CCC[C@H]1C(=O)N[C@H](C=O)CCCN=C(N)N)C1CCCCC1 (Boc-[dChg]-Pro-Arg-aldehyde) | 81 nM | 7 | 81 nM | 12 nM | 190 | 13 nM
10 | CC(C)(C)OC(=O)N[C@@H](C(=O)N1CCC[C@H]1C(=O)NC(C=O)CCCN=C(N)N)c1ccc2ccccc2c1 (some centres not stated) | 55 nM | 3 | 50 nM | 18 nM | 670 | 9 nM
11 | CC(C)(C)OC(=O)NC(C(=O)N1CCC[C@H]1C(=O)NC(C=O)CCCNC(=N)N)c1ccc(Cl)c(Cl)c1 (some centres not stated) | 180 nM | – | 69 nM | 28 nM | – | 15 nM
12 | CC(C)(C)OC(=O)N[C@@H](C(=O)N1CCC[C@H]1C(=O)NC(C=O)CCCN=C(N)N)c1cccc2ccccc12 (some centres not stated) | – | 30 | – | – | 870 | –
13 | CN[C@@H](C(=O)N1CCC[C@H]1C(=O)N[C@H](C=O)CCCN=C(N)N)c1ccccc1 | – | 30 | – | – | 2300 | –
14 | NC(N)=NCCC[C@@H](C=O)NC(=O)[C@@H]1CCCN1C(=O)[C@H](N)c1ccccc1 (H-[dPhg]-Pro-Arg-aldehyde) | 910 nM | 50 | 1600 nM | 18 nM | 2200 | 19 nM
15 | CC(C)(C)OC(=O)N[C@@H](C(=O)N1CCC[C@H]1C(=O)N[C@H](C=O)CCCN=C(N)N)c1ccsc1 | 150 nM | 2 | 190 nM | 73 nM | 180 | 13 nM
16 | CC(C)(C)OC(=O)N[C@H](C(=O)N1CCC[C@H]1C(=O)NC(C=O)CCCN=C(N)N)c1cccc2ccccc12 (some centres not stated) | – | 3 | – | – | – | –
17 | N=C(N)NCCC[C@@H](C=O)NC(=O)[C@@H]1CCCN1C(=O)[C@@H]1NCCc2ccccc21 | 1500 nM | – | – | 19 nM | – | 23 nM
18 | C[C@H](C(=O)N1CCC[C@H]1C(=O)NC(C=O)CCCNC(=N)N)c1ccccc1 (some centres not stated) | 18000 nM | – | 31000 nM | 94 nM | – | 180 nM
19 | CC(C)(C)OC(=O)N[C@H](C(=O)N1CCC[C@H]1C(=O)N[C@H](C=O)CCCN=C(N)N)c1ccc(F)cc1 | 770 nM | 9 | 6700 nM | 85 nM | 1100 | 24 nM
20 | CC(C)(C)OC(=O)NC(C(=O)N1CCC[C@H]1C(=O)NC(C=O)CCCN=C(N)N)c1cccc(C(F)(F)F)c1 (some centres not stated) | 130 nM | 5 | 1400 nM | 27 nM | 560 | 19 nM
21 | CC(C)(C)OC(=O)N[C@@H](C(=O)N1CCC[C@H]1C(=O)N[C@H](C=O)CCCN=C(N)N)c1ccc(O)cc1 (Boc-[dHpg]-Pro-Arg-aldehyde) | 94 nM | 1 | 200 nM | 89 nM | 180 | 17 nM
22 | CC(C)(C)OC(=O)N[C@@H](C(=O)N1CCC[C@H]1C(=O)N[C@H](C=O)CCCN=C(N)N)c1ccc(F)cc1 | 85 nM | 4 | 1600 nM | 30 nM | 600 | 19 nM
23 | N=C(N)NCCC[C@@H](C=O)NC(=O)[C@@H]1CCCN1C(=O)C1CCc2ccccc2N1 (some centres not stated) | 15000 nM | 5 | 12000 nM | 3100 nM | 210 | 570 nM
24 | CC[C@H](C(=O)N1CCC[C@H]1C(=O)NC(C=O)CCCN=C(N)N)c1ccccc1 (some centres not stated) | – | 160 | – | – | > 800 | –
25 | CC(C)(C)OC(=O)N[C@H](Cc1ccccc1)C(=O)N1CCC[C@H]1C(=O)N[C@H](C=O)CCCN=C(N)N | 190 nM | 4 | 1600 nM | 45 nM | 20 | 14 nM
26 | CC[C@H](C(=O)N1CCC[C@H]1C(=O)NC(C=O)CCCNC(=N)N)c1ccccc1 (some centres not stated) | 21000 nM | – | 33000 nM | 130 nM | – | 350 nM
27 | CN[C@@H](C(=O)N1CCC[C@H]1C(=O)N[C@H](C=O)CCCNC(=N)N)c1ccccc1 | 490 nM | – | 2200 nM | 18 nM | – | 18 nM
